# Source: PubChem (several laboratories)
# STAT1 act – increases IFN-gamma driven STAT1 reporter signal. NIH 3T3 STAT1-luciferase reporter, luminescence; 100% = IFN-gamma alone, no compound. activation (% of control), % at 5.5 µM. hit rate 2.6% among 200,000;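 active = activation above the screen-wide mean activation plus 3 SD, cut at about 130% in these data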;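 note: raw ratio to IFN-gamma control signal so 100% means no change and 0% no light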
# APP 5'UTR act – APP 5'UTR luciferase reporter activation. hit rate 1% among 190,000. activation, % at 2 µM. SH-SY5Y APP 5'UTR luciferase reporter, luminescence; zero percent = DMSO vehicle wells. AID 1276;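 active = activation above a set limit, based on mean plus 3 SD of controls, cut at about 140% in these data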
# STAT3 activator – activators of IL-6 induced STAT3 signaling; U3A cells, IL-6 STAT3-luciferase reporter, luminescence; 100% = signal with IL-6 EC80 alone; hit rate 0.91% among 190,000; AID 871; activation (% of control), % at 5.6 µM;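 active = activation above the screen-wide mean of compound activation plus 3 SD, cut at about 130% in these data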;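 note: 0% = background luminescence of wells with medium and substrate only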
#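 system = STAT3-luciferase reporter U3A cells | reagent = IL-6 stimulus at 33 ng/mL final | timing = 1 h compound pre-exposure, 6 h IL-6 stimulation, 37 °C | measured by = luminescence | evaluation = % activation versus median of IL-6-stimulated wells | control set = IL-6-only wells as 100% reference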
# STAT3 inh – inhibitors of IL-6 induced STAT3 signaling; U3A cells, IL-6 STAT3-luciferase reporter, luminescence; host cell line lacks STAT1; inhibition, % at 5.5 µM; hit rate 0.89% among 190,000; AID 862;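 active = inhibition above the mean inhibition across all screened compounds plus 3 SD, cut at about 44% in these data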;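 note: 0% = DMSO only wells and 100% = 100 µM nifuroxazide control wells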
# NF-kB expr up – NF-kB expression increase, human neuronal cells; NF-kB reporter expression; stronger effect = higher value; fold change at 12.5 µM; hit rate 1.6% among 190,000; in the data active = fold change above about 3.3
# STAT1 inh – STAT1 signaling inhibition; NIH 3T3 STAT1-luciferase reporter, IFN-gamma, luminescence; inhibition, % at 5.5 µM; hit rate 0.35% among 200,000; AID 920;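 active = inhibition above a set limit, the mean inhibition across all tested compounds plus 3 SD, cut at about 34% in these data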;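 note: 0% = IFN-gamma with DMSO and 100% = IFN-gamma with 300 µM nifuroxazide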
# STAT1 act conf – STAT1 activation, confirmation assay | AID 1262 | activation (% of control), % at 5.7 µM | hit rate 97% among 1,200 | shares compounds with STAT1 act | NIH 3T3 STAT1-luciferase reporter, IFN-gamma potentiation, luminescence; 100% = IFN-gamma EC80 alone, no compound;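 active = activation above a set limit carried over from the earlier primary STAT1 screen, cut at about 140% in these data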;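 note: simple ratio to median IFN-gamma plus DMSO wells so 0% means no light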
# NFkB act STAT1ct – NF-kappaB activation in STAT1 activator counter-screen | shares compounds with STAT1 act | HEK293T NF-kB luciferase reporter, TNF-alpha stimulated, luminescence; 100% = TNF-alpha with vehicle only | activation (% of control), % at 5.7 µM | hit rate 43% among 1,200;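 active = activation above the mean of solvent-only control wells plus 3 SD, set per campaign, cut at about 130% in these data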;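 note: TNF-alpha given at a submaximal dose yielding about 80% of full reporter signal; values are well signal over median control so 100% means no change and 0% no light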
# STAT3 act STAT1c – counter-screen for STAT1 activators: human STAT3 activation. shares compounds with STAT1 act. U3A cells STAT3-luciferase reporter, IL-6, luminescence; cells lack STAT1; 100 = IL-6 alone, no compound effect. activation (% of control), % at 5.7 µM. hit rate 46% among 1,200;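 active = activation above the solvent-only control well mean plus 3 SD, set per plate batch, cut at about 110% in these data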;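 note: 0% = no luminescence and 100% = median IL-6 plus DMSO wells; higher means more STAT3 reporter activation so hits are non-selective activators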
# * hit, by the source's call; x = no result given. Sampled rows, rich in hits. Any-hit rate of the full collection: about 4.9%.
SMILES,STAT1 act,APP 5'UTR act,STAT3 activator,STAT3 inh,NF-kB expr up,STAT1 inh,STAT1 act conf,NFkB act STAT1ct,STAT3 act STAT1c
CCOc1ccc(NC(=O)c2ccco2)c([N+](=O)[O-])c1,164.2*,98.6,99.0,2.1,6.02*,-71.7,190.9*,136.0*,110.0
Cc1cc(NC(=O)CSc2ccc(-c3nc4cc(C)c(C)cc4[nH]3)cn2)no1,120.0,24.9,96.2,8.5,1.72,-22.1,x,x,x
C=CCSc1nncn1/N=C/c1ccc(OC)cc1,183.8*,110.9,125.0,-25.2,3.39*,-91.6,200.5*,145.9*,133.1*
Cc1ccc(Nc2nc(-c3ccncc3)cs2)cc1,174.6*,128.8,101.4,-1.1,2.9,-78.8,214.6*,137.0*,125.9*
Cc1ccc(C)c(S(=O)(=O)Nc2ccccc2C(=O)Nc2ccc(S(=O)(=O)Nc3ncccn3)cc2)c1,91.8,-14.3,92.6,8.6,1.26,9.2,x,x,x
C=CCn1c(SCC(N)=O)nc2scc(-c3ccc(C)o3)c2c1=O,155.4*,166.6*,104.7,6.5,2.75,-61.9,201.9*,137.6*,128.5*
CC(=O)n1nc(-c2ccc(C)cc2)nc1NCc1ccc(F)cc1,118.4,27.9,104.1,0.0,1.39,-23.4,x,x,x
CCCNC(=O)c1ccccc1NC(=O)c1ccccc1N(C)S(=O)(=O)c1ccc(C)cc1,104.2,x,110.6,-6.9,0.86,-4.7,x,x,x
Cc1cc(Nc2ccccc2)n(CCO)n1,94.1,12.5,99.6,2.1,1.17,6.3,x,x,x
CSC[C@@H]1NC(=S)N(c2ccc(C)cc2)C1=O,103.0,-38.6,106.9,-3.0,0.84,-3.4,x,x,x
Fc1ccc2nc(Nc3nc4cc5c(cc4s3)OCCO5)sc2c1,165.9*,102.4,96.9,3.6,1.6,-74.0,194.1*,125.0,104.6
O=C(CCCc1ccccc1)Nc1ccc2c(c1)OCCO2,151.1*,202.9*,75.7,32.1,8.01*,-57.3,162.4*,127.3,118.7*
CC(C)CN1CCC(CN(C)Cc2nc(-c3cnccn3)no2)CC1,103.2,18.9,108.7,-4.7,x,-5.4,x,x,x
Cc1cccc2cc3c(N)c(C(=O)N4CCOCC4)sc3nc12,157.0*,-84.6,105.2,3.0,1.2,-62.5,159.9*,112.9,124.5*
CC(C)CC(=O)Nc1ccc2c(c1)oc1ccccc12,151.6*,173.3*,110.6,-9.6,6.07*,-57.3,190.3*,133.8*,106.2
COc1ccc(C(=O)Nc2ccc(SC(F)F)cc2)cc1,164.1*,164.3*,94.1,4.7,3.13,-72.1,182.0*,141.3*,88.7
CCOCCCn1c(=N)c(C(=O)Nc2cc(C)on2)cc2c(=O)n3ccccc3nc21,84.6,7.5,99.2,4.7,x,16.6,x,x,x
CSc1nsc(/C=C/Nc2ccc(O)cc2C)c1C#N,88.5,-6.4,86.1,20.5,1.04,12.1,x,x,x
O=C(COC(=O)c1ccccc1NC(=O)C1CC1)c1ccc2c(c1)OCCO2,159.0*,38.2,96.5,3.5,0.59,-64.9,169.8*,104.5,101.1
O=C(COC(=O)c1ccc(O)cc1)NCCCc1ccccc1,104.9,-5.5,105.4,-6.0,1.78,-4.5,x,x,x
CCOC(=O)c1sc(NC(=O)Nc2ccccc2)cc1C,189.4*,173.1*,94.7,6.2,9.48*,-100.3,221.7*,123.3,107.2
Cc1cc(C)nc(Nc2n[nH]c(C)n2)n1,104.9,-22.0,97.7,9.6,1.12,-7.4,x,x,x
COC(=O)/C=C1\SC(N2CCOCC2)=C(c2ccc(OC)cc2)C1=O,101.4,-2.8,96.8,8.7,x,-3.4,x,x,x
Clc1ccc(-c2cn3cc(Br)ccc3n2)cc1Cl,164.9*,200.7*,90.7,13.5,7.16*,-72.0,222.2*,100.0,121.6*
Brc1ccc2nc(-c3c[nH]c4ccccc34)cn2c1,194.0*,213.0*,98.5,3.6,1.04,-106.8,286.9*,143.2*,113.4*
SMILES,STAT1 act,APP 5'UTR act,STAT3 activator,STAT3 inh,NF-kB expr up,STAT1 inh,STAT1 act conf,NFkB act STAT1ct,STAT3 act STAT1c
Cc1cc(C(=O)COC(=O)c2cc(Cl)ccc2N)c(C)n1Cc1ccco1,156.4*,170.6*,112.4,-12.0,2.05,-63.3,185.0*,128.0,114.8*
O=C(Nc1ccc2sccc2c1)c1ccc(Cl)s1,192.4*,206.0*,108.4,-10.1,7.66*,-97.3,275.0*,138.3*,113.1*
COc1ccc(-c2csc(N3C(=O)CNC3=S)n2)cc1,179.2*,204.5*,100.0,2.6,5.35*,-88.6,260.4*,113.6,104.1
c1ccc(-c2cn3nc(-c4ccccc4)c(-c4ccccc4)nc3n2)cc1,104.3,9.5,92.6,19.6,1.17,-4.8,x,x,x
O=C(N/N=C/c1ccccc1C(=O)O)c1ccc(COc2cccc3cccnc23)cc1,112.3,15.4,105.7,-5.5,1.01,-14.8,x,x,x
CCOC(=O)c1sc(NC(=O)Nc2ccccc2Cl)cc1C,186.4*,219.5*,77.5,26.5,4.21*,-96.9,295.0*,113.5,96.2
CCCS(=O)c1nc(C)cc(C)c1S(C)(=O)=O (configuration not stated),104.7,1.9,105.3,4.9,0.96,-7.0,x,x,x
Cc1ccc(NC(=O)Cc2nc(CSc3nnc(-c4ccc5c(c4)OCO5)o3)cs2)cc1,119.1,27.5,119.9,-16.0,1.45,-20.9,x,x,x
Cc1nc(-c2ccc(Br)cc2)ccc1C(=O)O,98.5,-6.1,86.8,18.4,0.91,1.7,x,x,x
CC(=O)Nc1ccc2nc(-c3ccccc3)cn2c1,154.7*,169.7*,90.7,9.9,7.61*,-58.2,198.5*,114.8,99.8
CC(OC(=O)c1snc(C(=O)NC2CCCCC2)c1N)C(=O)NC(C)(C)C (configuration not stated),93.7,-9.1,73.6,34.5,1.06,6.8,x,x,x
O=C(CC1C(=O)NCCN1Cc1ccccc1C(F)(F)F)NCCn1cccn1 (configuration not stated),100.0,-2.1,100.5,3.8,1.19,-1.6,x,x,x
CC(=O)c1sc(Nc2nc3cc4c(cc3s2)OCO4)nc1C,173.8*,90.5,93.6,13.8,2.86,-82.4,190.3*,141.6*,103.1
O=C(CCCCCNC(=O)c1ccccc1Br)N=Nc1c(O)[nH]c2ccccc12,102.0,3.3,104.0,0.1,1.03,-5.1,x,x,x
